In the library only some 2.1% were active in any assay of this set; here they are far more common.
ARNT TACC3 PPI: disruptors of human ARNT/TACC3 interaction; AlphaScreen His-ARNT PAS-B/GST-TACC3 binding, luminescence; TACC3 fragment carries E629A point mutation; Q9Y6A5; inhibition, % at 9.99 µM; AID 623870; actives 0.66% (n = 390,000);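 active = mean inhibition of replicates at least 50% and at least half of replicates each reaching 50%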;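 note: 0% = complete ARNT plus TACC3 wells and 100% = ARNT alone without TACC3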
miR122 inh: inhibitors of miR-122 in Huh7 cells. Huh7 miR-122 Renilla luciferase sensor, 48 h; neutral wells = 0, positive control = 100. activation (reporter increase), % at 12.5 µM. actives 0.3% (n = 340,000);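 active = mean replicate activation score at least 90 and every replicate individually at or above 90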;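 note: higher luciferase means less miR-122 activity so hits act as miR-122 inhibitors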
CAL PDZ FP-1: blocks peptide binding to the human CAL PDZ domain; Q9HD26; purified CAL PDZ, TMR-peptide fluorescence polarization, 1 h; inhibition, % at 24.9 µM; actives 0.92% (n = 300,000);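 active = mean inhibition of at least 30% with at least half of replicates also reaching 30%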;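 note: 0% = DMSO neutral control and 100% = excess unlabeled competitor peptide PRC23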
SR-BI HDL uptake: blocks mouse SR-BI lipid uptake from DiI-HDL; ldlA[mSR-BI] CHO cells, DiI-HDL uptake fluorescence, 3 h; inhibition, % at 12.5 µM; actives 0.96% (n = 320,000); AID 488896;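 active = mean replicate inhibition of at least 70% and a set share of replicates each scoring 70 or more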;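 note: 0% = median of neutral control wells and 100% = median of positive control wells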
Target sequence (Q61009 whole entry, looked up): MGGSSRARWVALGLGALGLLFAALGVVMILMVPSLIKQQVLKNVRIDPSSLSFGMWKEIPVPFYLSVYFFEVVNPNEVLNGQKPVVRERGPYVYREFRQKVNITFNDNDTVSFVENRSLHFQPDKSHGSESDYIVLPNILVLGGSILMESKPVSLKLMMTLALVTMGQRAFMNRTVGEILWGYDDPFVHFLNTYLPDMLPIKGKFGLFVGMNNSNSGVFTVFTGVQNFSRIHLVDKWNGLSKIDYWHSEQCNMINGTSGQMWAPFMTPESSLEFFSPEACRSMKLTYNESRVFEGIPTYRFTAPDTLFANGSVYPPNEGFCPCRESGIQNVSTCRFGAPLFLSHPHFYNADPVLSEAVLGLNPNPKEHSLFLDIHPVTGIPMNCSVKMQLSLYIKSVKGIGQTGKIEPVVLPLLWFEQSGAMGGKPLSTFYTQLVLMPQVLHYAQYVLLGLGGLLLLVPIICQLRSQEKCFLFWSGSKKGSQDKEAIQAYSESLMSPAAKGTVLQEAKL
SR-BI DiI-HDL act: activators of SR-BI mediated HDL lipid uptake | CHO ldlA[mSR-BI] cells, DiI-HDL uptake fluorescence, 3 h; 100 = double the neutral-control signal | activation, % at 12.5 µM | actives 0.096% (n = 320,000) | AID 504775;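 active = mean replicate activation of at least 60% and every replicate at or above 60%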;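 note: 0% = median plate neutral-control signal and 100% = twice that signal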
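Material: SR-BI-overexpressing, LDLR-lacking CHO cells; schedule: compound exposure 3 h, 37 °C; reagent: DiI-labelled HDL at 10 µg/mL final; technique: bottom-read fluorescence, 550/595 nm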
CAL PDZ FP-2: inhibitors of human CAL PDZ peptide binding | Q9HD26 | purified CAL PDZ, TMR-peptide fluorescence polarization, 1 h | inhibition, % at 20 µM | actives 0.02% (n = 330,000) | AID 504414;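 active = highest replicate inhibition of at least 40%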;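 note: plate controls were DMSO neutral control wells for no effect and unlabeled competitor peptide control wells for full effect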
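Assay system – tagged CAL PDZ protein CerCALP, purified · Timing – 1 h at RT · Compound – single point, 20 µM · Measured by – fluorescence polarization from S- and P-plane intensities, G-factor corrected · Evaluation – inhibition from polarization loss · Probe or stimulus – TMR reporter peptide T*-PRC34 · Buffer or medium – pH 7.4 phosphate-saline buffer, reducing agent, detergent, IgG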
Starred values were filed as active, the others as inactive; [ ] = dose if it differs, or a comment.

`O=C(COC(=O)c1cc([N+](=O)[O-])ccc1N1CCOCC1)c1ccc(Br)cc1` gave miR122 inh -1.4, CAL PDZ FP-1 0.5, SR-BI HDL uptake 78.8*, SR-BI DiI-HDL act -78.8 and CAL PDZ FP-2 -3.6.
Screening CCC(C(=O)Nc1ccc(N2CCOCC2)c(S(=O)(=O)Nc2ccccc2OC)c1)c1ccccc1 (stereo not drawn) returned miR122 inh 120.8*, SR-BI HDL uptake -3.7, SR-BI DiI-HDL act 3.7 and CAL PDZ FP-2 -0.8.
Cc1cc(Nc2nc3ccccc3nc2Cl)n(-c2ccc([N+](=O)[O-])cc2)n1 was read as ARNT TACC3 PPI -1.3, CAL PDZ FP-1 -3.3, SR-BI HDL uptake 79.2*, SR-BI DiI-HDL act -79.2 and CAL PDZ FP-2 -1.3.
`CCN(c1ccccc1)S(=O)(=O)c1ccc(Cl)c(NC(=O)CNC(C)c2ccccc2)c1` (stereo not drawn) gave ARNT TACC3 PPI -10.6, miR122 inh 5.7, CAL PDZ FP-1 -6.2, SR-BI HDL uptake -1.1, SR-BI DiI-HDL act 1.1 and CAL PDZ FP-2 -6.5.
Screening Cc1ccc(NC(=O)c2sc3ncn(CC(=O)N4CCN(c5ccccn5)CC4)c(=O)c3c2C)cc1Cl returned ARNT TACC3 PPI -3.1, miR122 inh -7.9, CAL PDZ FP-1 -1.6, SR-BI HDL uptake 68.0, SR-BI DiI-HDL act -68.0 and CAL PDZ FP-2 0.2.
O=C(COC(=O)/C=C/c1ccc(Cl)c(Cl)c1)NC1CCS(=O)(=O)C1 (stereo not drawn) was read as ARNT TACC3 PPI -7.7, miR122 inh -8.1, CAL PDZ FP-1 64.1*, SR-BI HDL uptake -10.5, SR-BI DiI-HDL act 10.5 and CAL PDZ FP-2 -0.5.
Screening CCCS(=O)(=O)N1CCCC(C(=O)Oc2ccc(OC)cc2)C1 (stereo not drawn) returned ARNT TACC3 PPI -6.5, CAL PDZ FP-1 -4.8, SR-BI HDL uptake -10.0, SR-BI DiI-HDL act 10.0 and CAL PDZ FP-2 0.1.
`Cc1noc(C)c1NC(=O)N(C)C[C@@H]1Oc2ncc(C#CC3CCCC3)cc2C(=O)N([C@@H](C)CO)C[C@H]1C` gave ARNT TACC3 PPI -1.4 and miR122 inh -8.9[16.7 µM].
Screening O=c1c(C=NCC2CCCO2)c(-c2ccccc2)[nH]n1-c1ccc([N+](=O)[O-])cc1 (stereo not drawn) returned ARNT TACC3 PPI 6.8, CAL PDZ FP-1 -0.2 and CAL PDZ FP-2 -3.4.
Screening COc1ccccc1CNC(=O)C[C@H]1CC[C@@H]2[C@H](COC[C@@H](O)CN2C(=O)Nc2ccc(F)cc2)O1 returned ARNT TACC3 PPI -10.1 and miR122 inh -0.9[16.7 µM].
Screening CCCN(C)C[C@H]1Oc2ncc(-c3ccccc3F)cc2C(=O)N([C@H](C)CO)C[C@@H]1C returned ARNT TACC3 PPI -4.3 and miR122 inh -1.8[16.7 µM].
CCOc1ccc(OCC(=O)OCC(=O)Nc2ccccc2C#N)cc1 was read as ARNT TACC3 PPI -1.4, miR122 inh -7.4, CAL PDZ FP-1 -1.0, SR-BI HDL uptake -4.2, SR-BI DiI-HDL act 4.2 and CAL PDZ FP-2 -1.2.
CN(C)C(=O)CSc1nc2cc(S(=O)(=O)N3CCOCC3)ccc2o1 was read as ARNT TACC3 PPI 0.8, miR122 inh -5.2, CAL PDZ FP-1 90.3*, SR-BI HDL uptake -45.0, SR-BI DiI-HDL act 45.0 and CAL PDZ FP-2 -0.1.
`O=C(Nc1cccc(-c2ccc(N3CCOCC3)nn2)c1)c1ccc([N+](=O)[O-])cc1` gave ARNT TACC3 PPI 4.6, miR122 inh -1.1, CAL PDZ FP-1 -4.8, SR-BI HDL uptake 63.4, SR-BI DiI-HDL act -63.4 and CAL PDZ FP-2 -2.0.
Cc1ccc(-c2cc(C(F)F)n3ncc(C(=O)N4CCN(c5ccccn5)CC4)c3n2)cc1 was read as miR122 inh -11.3, SR-BI HDL uptake 77.9*, SR-BI DiI-HDL act -77.1 and CAL PDZ FP-2 -3.7.
Cc1[nH]c(=O)[nH]c(=O)c1/C=N/NC(=O)[C@@H](N)CC(C)C was read as ARNT TACC3 PPI 65.1*, miR122 inh -4.7, CAL PDZ FP-1 0.6 and CAL PDZ FP-2 -0.4.
For Cc1cc(C)cc(NC2=C(N)C(=O)c3ccccc3C2=O)c1 the results were ARNT TACC3 PPI 30.9, miR122 inh 4.2, CAL PDZ FP-1 -0.5, SR-BI HDL uptake 58.6, SR-BI DiI-HDL act -58.6 and CAL PDZ FP-2 -0.7.
For CC(=O)c1c(C(C)=O)c(C)n(-c2nc(-c3ccc(C)c(C)c3)c(C)s2)c1C the results were ARNT TACC3 PPI -1.7, miR122 inh 0.9, CAL PDZ FP-1 -0.9, SR-BI HDL uptake 76.4*, SR-BI DiI-HDL act -76.4 and CAL PDZ FP-2 -1.9.
For CCC(=O)c1ccc(OCC(=O)OCC(=O)c2cc(C)n(CC3CCCO3)c2C)cc1 (stereo not drawn) the results were ARNT TACC3 PPI 0.0, CAL PDZ FP-1 -1.6, SR-BI HDL uptake -4.7, SR-BI DiI-HDL act 4.7 and CAL PDZ FP-2 0.6.
Screening O=C(/C=C/c1cc([N+](=O)[O-])ccc1OC(F)F)Nc1cccc(OC(F)F)c1 returned ARNT TACC3 PPI -4.7, CAL PDZ FP-1 -3.1, SR-BI HDL uptake 75.0*, SR-BI DiI-HDL act -75.0 and CAL PDZ FP-2 1.0.
`CC(=O)c1cccc(NC(=O)c2cc(=O)c3ccccc3o2)c1` gave ARNT TACC3 PPI -2.0, miR122 inh -0.6, CAL PDZ FP-1 50.0*, SR-BI HDL uptake 13.7, SR-BI DiI-HDL act -13.7 and CAL PDZ FP-2 -0.6.
`Cc1ccc(NS(=O)(=O)c2ccc3c(c2)NC(=O)CO3)c(C)c1` gave ARNT TACC3 PPI 0.9, miR122 inh 12.0, CAL PDZ FP-1 -6.1, SR-BI HDL uptake 14.8, SR-BI DiI-HDL act -14.8 and CAL PDZ FP-2 -0.2.
Screening Clc1cccc(-c2ccc(CNCc3ccccn3)o2)c1 returned ARNT TACC3 PPI 74.1*, miR122 inh 6.6, CAL PDZ FP-1 5.8, SR-BI HDL uptake -5.3, SR-BI DiI-HDL act 5.3 and CAL PDZ FP-2 0.1.
c1ccc(CNCCN2CCNCC2)nc1 was read as ARNT TACC3 PPI 65.9*, miR122 inh 17.0, CAL PDZ FP-1 -2.2, SR-BI HDL uptake -17.4, SR-BI DiI-HDL act 17.4 and CAL PDZ FP-2 0.0.
`Cc1cccc(N2C(=O)N3[C@H](c4ccc(Br)cc4)[C@@H]4C(=O)N(C(C)(C)C)C(=O)[C@@H]4[C@]3(C)C2=O)c1` gave ARNT TACC3 PPI -1.0, miR122 inh -0.1, CAL PDZ FP-1 -2.7, SR-BI HDL uptake -60.1, SR-BI DiI-HDL act 60.1* and CAL PDZ FP-2 -0.6.
`CCOc1ccccc1NC(=O)C1CCN(C(=O)Cc2ccccc2)CC1` gave ARNT TACC3 PPI 25.5, CAL PDZ FP-1 56.5*, SR-BI HDL uptake 47.2, SR-BI DiI-HDL act -47.2 and CAL PDZ FP-2 8.6.
COc1cccc(/C=C2\SC(=S)N(CCC(=O)Nc3ccc(O)cc3)C2=O)c1 was read as ARNT TACC3 PPI -5.6, miR122 inh -4.3, CAL PDZ FP-1 -2.1, SR-BI HDL uptake 8.5, SR-BI DiI-HDL act -8.5 and CAL PDZ FP-2 0.5.
For C[C@@H]1CN([C@H](C)CO)C(=O)c2cc(NS(=O)(=O)c3ccc(Cl)cc3)ccc2O[C@@H](C)CCCCO[C@H]1CN(C)Cc1ccc2c(c1)OCO2 the results were ARNT TACC3 PPI 8.6 and miR122 inh -6.2[16.7 µM].

Screening data: PubChem BioAssay, Broad Institute
